≈ marks a conversion by molar mass, not a printed value. Calls of active or inactive are those of the source. No cut-off for these calls is given here.
Key:
[1] = Antioxidant activity assessed as DPPH scavenging activity at 10 to 60 ug/ml after 30 mins
[2] = molecular target: Amyloid-beta precursor protein (Homo sapiens) (UniProt P05067); experiment: Inhibition of self-induced amyloid beta (1-42) aggregation (unknown origin) at 25 uM after 48 hrs by thioflavin T fluorescence method
Procedure, shortened: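 Thioflavin T fluorometric assay of self-induced Aβ1–42 aggregation, with test compounds and the curcumin reference each at 25. Results are reported as percent inhibition of aggregation.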

Acetylcholinesterase = Acetylcholinesterase (Electrophorus electricus, UniProt O42275); experiment: Inhibition of electric eel AChE using acetylthiocholine iodide as substrate preincubated for 15 mins by Ellman's method
[3] = Selectivity ratio of IC50 for equine BuChE to IC50 for electric eel AChE
Procedure, shortened: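 Both IC50 values come from Ellman's method, using AChE from electric eel and BuChE from equine serum. Selectivity for AChE is calculated as IC50(BuChE)/IC50(AChE).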

Cholinesterase = Cholinesterase (Equus caballus, UniProt P81908); experiment: Inhibition of equine serum BuChE using butyrylthiocholine iodide as substrate preincubated for 15 mins by Ellman's method
[4] = Lipophilicity, log P of the compound by […]; assay type: physicochemical; settings: octanol/water
[5] = Metal chelating activity of the compound assessed as Zn2+ complex formation after 20 mins by UV-vis spectrophotometry; assay type: physicochemical
[6] = molecular target: Acetylcholinesterase (Electrophorus electricus) (UniProt O42275); experiment: Mixed-type of inhibition in electric eel AChE at 0.5 to 2 uM by Lineweaver-Burk plot method
[7] = molecular target: Cholinesterase (Equus caballus) (UniProt P81908); experiment: Mixed-type of inhibition in equine BuChE at 10 to 40 uM by Lineweaver-Burk plot method
[8] = molecular target: Cholinesterase (Equus caballus) (UniProt P81908); experiment: Non-competitive inhibition in equine BuChE at 10 to 40 uM by Lineweaver-Burk plot method

Sequence of Cholinesterase (P81908 whole entry): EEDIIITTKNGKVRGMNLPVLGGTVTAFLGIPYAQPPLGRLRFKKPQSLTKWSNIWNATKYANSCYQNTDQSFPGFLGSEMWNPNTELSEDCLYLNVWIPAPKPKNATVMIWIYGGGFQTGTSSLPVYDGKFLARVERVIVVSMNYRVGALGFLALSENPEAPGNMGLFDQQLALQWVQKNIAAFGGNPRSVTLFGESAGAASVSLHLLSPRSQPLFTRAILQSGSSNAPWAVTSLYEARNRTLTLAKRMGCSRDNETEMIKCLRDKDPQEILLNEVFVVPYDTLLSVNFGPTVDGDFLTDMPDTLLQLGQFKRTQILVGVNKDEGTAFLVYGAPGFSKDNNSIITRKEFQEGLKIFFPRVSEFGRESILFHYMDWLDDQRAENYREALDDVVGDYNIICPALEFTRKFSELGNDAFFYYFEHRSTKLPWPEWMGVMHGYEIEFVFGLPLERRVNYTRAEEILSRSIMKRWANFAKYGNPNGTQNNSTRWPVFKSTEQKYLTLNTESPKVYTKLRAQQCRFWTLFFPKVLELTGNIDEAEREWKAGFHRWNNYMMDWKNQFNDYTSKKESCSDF
Sequence of Amyloid-beta precursor protein (Homo sapiens) (P05067 whole entry): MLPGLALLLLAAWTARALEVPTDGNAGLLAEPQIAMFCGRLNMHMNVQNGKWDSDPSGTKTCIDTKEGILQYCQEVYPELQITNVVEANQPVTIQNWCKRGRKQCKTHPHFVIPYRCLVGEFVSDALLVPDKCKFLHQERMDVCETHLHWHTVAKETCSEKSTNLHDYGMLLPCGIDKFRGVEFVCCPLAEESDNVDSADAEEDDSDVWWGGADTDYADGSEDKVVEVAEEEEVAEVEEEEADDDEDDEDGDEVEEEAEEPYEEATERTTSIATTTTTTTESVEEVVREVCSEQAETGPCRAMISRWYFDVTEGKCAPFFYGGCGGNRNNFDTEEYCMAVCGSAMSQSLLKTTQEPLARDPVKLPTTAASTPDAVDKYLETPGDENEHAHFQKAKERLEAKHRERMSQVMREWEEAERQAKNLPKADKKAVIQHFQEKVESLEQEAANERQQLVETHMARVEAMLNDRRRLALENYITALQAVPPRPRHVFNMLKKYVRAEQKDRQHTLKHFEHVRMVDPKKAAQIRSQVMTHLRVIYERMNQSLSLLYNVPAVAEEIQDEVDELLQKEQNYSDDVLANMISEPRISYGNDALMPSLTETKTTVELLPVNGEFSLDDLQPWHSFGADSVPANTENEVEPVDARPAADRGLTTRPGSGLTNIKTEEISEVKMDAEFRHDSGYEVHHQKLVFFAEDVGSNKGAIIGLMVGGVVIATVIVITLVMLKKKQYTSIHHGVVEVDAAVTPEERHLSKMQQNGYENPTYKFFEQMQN
Sequence of Acetylcholinesterase (O42275 whole entry): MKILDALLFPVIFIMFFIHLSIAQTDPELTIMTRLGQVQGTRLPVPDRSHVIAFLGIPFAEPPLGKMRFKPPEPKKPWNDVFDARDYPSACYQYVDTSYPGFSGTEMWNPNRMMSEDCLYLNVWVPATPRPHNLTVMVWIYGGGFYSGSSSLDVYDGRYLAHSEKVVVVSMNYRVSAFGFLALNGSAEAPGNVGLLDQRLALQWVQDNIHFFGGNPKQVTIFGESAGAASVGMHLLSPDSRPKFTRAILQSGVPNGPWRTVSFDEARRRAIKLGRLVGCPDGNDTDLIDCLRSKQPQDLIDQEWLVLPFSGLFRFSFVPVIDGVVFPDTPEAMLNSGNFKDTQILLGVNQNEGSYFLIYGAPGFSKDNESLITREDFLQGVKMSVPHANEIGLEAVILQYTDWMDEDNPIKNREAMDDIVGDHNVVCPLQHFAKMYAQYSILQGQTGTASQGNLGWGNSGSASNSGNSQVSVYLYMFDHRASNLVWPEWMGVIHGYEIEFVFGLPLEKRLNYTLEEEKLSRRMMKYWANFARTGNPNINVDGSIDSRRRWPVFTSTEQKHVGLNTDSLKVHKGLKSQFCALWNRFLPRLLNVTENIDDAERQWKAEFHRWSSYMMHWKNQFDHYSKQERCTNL
Sequence of Cholinesterase (Equus caballus) (P81908 whole entry): as the sequence (P81908 whole entry) above
Sequence of Acetylcholinesterase (Electrophorus electricus) (O42275 24-633 limits assumed): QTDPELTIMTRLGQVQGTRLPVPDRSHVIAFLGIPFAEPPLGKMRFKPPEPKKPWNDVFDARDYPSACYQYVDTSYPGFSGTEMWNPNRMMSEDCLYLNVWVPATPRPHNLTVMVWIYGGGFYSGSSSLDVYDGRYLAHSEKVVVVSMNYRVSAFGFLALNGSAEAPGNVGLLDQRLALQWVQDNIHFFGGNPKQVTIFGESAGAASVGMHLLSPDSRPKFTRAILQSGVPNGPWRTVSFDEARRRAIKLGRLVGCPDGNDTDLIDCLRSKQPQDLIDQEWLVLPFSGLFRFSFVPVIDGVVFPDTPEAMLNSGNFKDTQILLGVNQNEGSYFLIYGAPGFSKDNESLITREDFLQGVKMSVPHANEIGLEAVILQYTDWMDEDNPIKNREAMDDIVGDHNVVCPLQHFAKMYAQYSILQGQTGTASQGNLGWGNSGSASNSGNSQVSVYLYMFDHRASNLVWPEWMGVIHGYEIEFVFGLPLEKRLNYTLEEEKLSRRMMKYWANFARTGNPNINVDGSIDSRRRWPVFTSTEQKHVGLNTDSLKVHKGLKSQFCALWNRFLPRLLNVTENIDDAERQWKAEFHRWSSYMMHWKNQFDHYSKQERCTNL

## Cc1c(C)c2c(c(C)c1O)CC[C@@](C)(CCC[C@H](C)CCC[C@H](C)CCCC(C)C)O2 [ALPHA-TOCOPHEROL]
[1]
  IC50: 31.74 µg/mL (≈ 73.7 µM)

## COc1ccccc1NC(=O)C1Cc2cc(OC)c(OC)cc2C1=O (centres undefined)
[1]
  IC50: 45.76 µg/mL (≈ 134 µM)
[2]
  inhibition: 25.6%
Acetylcholinesterase
  IC50: 700 nM
[3]
  Ratio IC50: 6.9
Cholinesterase
  IC50: 4810 nM
[4]
  logP: 2.08

## CCOc1ccc(NC(=O)C2Cc3cc(OC)c(OC)cc3C2=O)cc1 (centres undefined)
[1]
  IC50: 48.16 µg/mL (≈ 136 µM)
[2]
  inhibition: 40.8%
Acetylcholinesterase
  IC50: 580 nM
[3]
  Ratio IC50: 4.5
Cholinesterase
  IC50: 2610 nM
[4]
  logP: 2.42

## COc1cc2c(cc1OC)C(=O)C(C(=O)Nc1ccc(C)cc1)C2 (centres undefined)
[1]
  IC50: 67.82 µg/mL (≈ 208 µM)
[2]
  inhibition: 26.8%
Acetylcholinesterase
  IC50: 840 nM
[3]
  Ratio IC50: 3.2
Cholinesterase
  IC50: 2500 nM
[4]
  logP: 2.69

## COc1cc2c(cc1OC)C(=O)C(C(=O)Nc1ccc(Cl)cc1)C2 (centres undefined)
[1]
  IC50: 56.76 µg/mL (≈ 164 µM)
[2]
  inhibition: 38.2%
Acetylcholinesterase
  IC50: 500 nM
[3]
  Ratio IC50: 8.8
Cholinesterase
  IC50: 4400 nM
[4]
  logP: 2.76

## COc1cc2c(cc1OC)C(=O)C(C(=O)Nc1cccc(Br)c1)C2 (centres undefined)
[1]
  IC50: 58.88 µg/mL (≈ 151 µM)
[2]
  inhibition: 31.9%
Acetylcholinesterase
  IC50: 330 nM
[3]
  Ratio IC50: 7.4
Cholinesterase
  IC50: 2430 nM
[4]
  logP: 3.03

## COc1cc2c(cc1OC)C(=O)C(C(=O)Nc1ccc(F)cc1)C2 (centres undefined)
[1]
  IC50: 54.96 µg/mL (≈ 167 µM)
[2]
  inhibition: 45.4%
Acetylcholinesterase
  IC50: 110 nM
[3]
  Ratio IC50: 24.1
Cholinesterase
  IC50: 2650 nM
[4]
  logP: 2.36

## COc1cc2c(cc1OC)C(=O)C(C(=O)Nc1ccccc1C)C2 (centres undefined)
[1]
  IC50: 43.74 µg/mL (≈ 134 µM)
[2]
  inhibition: 40.3%
Acetylcholinesterase
  IC50: 360 nM
[3]
  Ratio IC50: 8.5
Cholinesterase
  IC50: 3060 nM
[4]
  logP: 2.69

## CCc1cccc(NC(=O)C2Cc3cc(OC)c(OC)cc3C2=O)c1 (centres undefined)
[1]
  IC50: 64.11 µg/mL (≈ 189 µM)
[2]
  inhibition: 27.4%
Acetylcholinesterase
  IC50: 670 nM
[3]
  Ratio IC50: 4.4
Cholinesterase
  IC50: 2980 nM
[4]
  logP: 3.11

## COc1cc2c(cc1OC)C(=O)C(C(=O)Nc1ccccc1F)C2 (centres undefined)
[1]
  IC50: 75.68 µg/mL (≈ 230 µM)
[2]
  inhibition: 55.3%
Acetylcholinesterase
  IC50: 80 nM
[3]
  Ratio IC50: 40.1
Cholinesterase
  IC50: 3210 nM
[5]
  Activity: Active
[4]
  logP: 2.36
[6]
  inhibition: Active

## COc1cccc(NC(=O)C2Cc3cc(OC)c(OC)cc3C2=O)c1 (centres undefined)
[1]
  IC50: 38.94 µg/mL (≈ 114 µM)
[2]
  inhibition: 30.2%
[7]
  inhibition: Active
Acetylcholinesterase
  IC50: 540 nM
[3]
  Ratio IC50: 3.9
[8]
  inhibition: Active
Cholinesterase
  IC50: 2100 nM
[5]
  Activity: Active
[4]
  logP: 2.08

## COc1ccc(NC(=O)C2Cc3cc(OC)c(OC)cc3C2=O)cc1 (centres undefined)
[1]
  IC50: 49.47 µg/mL (≈ 145 µM)
[2]
  inhibition: 34.5%
Acetylcholinesterase
  IC50: 530 nM
[3]
  Ratio IC50: 5.5
Cholinesterase
  IC50: 2900 nM
[4]
  logP: 2.08

## CCc1ccc(NC(=O)C2Cc3cc(OC)c(OC)cc3C2=O)cc1 (centres undefined)
[1]
  IC50: 76.15 µg/mL (≈ 224 µM)
[2]
  inhibition: 32.1%
Acetylcholinesterase
  IC50: 650 nM
[3]
  Ratio IC50: 4.6
Cholinesterase
  IC50: 2960 nM
[4]
  logP: 3.11

## COc1cc2c(cc1OC)C(=O)C(C(=O)Nc1cccc(F)c1)C2 (centres undefined)
[1]
  IC50: 58.11 µg/mL (≈ 176 µM)
[2]
  inhibition: 38.7%
Acetylcholinesterase
  IC50: 247 nM
[3]
  Ratio IC50: 9.1
Cholinesterase
  IC50: 2250 nM
[4]
  logP: 2.36

## COc1cc2c(cc1OC)C(=O)C(C(=O)Nc1ccccc1Cl)C2 (centres undefined)
[1]
  IC50: 65.92 µg/mL (≈ 191 µM)
[2]
  inhibition: 40.4%
Acetylcholinesterase
  IC50: 300 nM
[3]
  Ratio IC50: 23.7
Cholinesterase
  IC50: 7100 nM
[4]
  logP: 2.76

## COc1cc2c(cc1OC)C(=O)C(C(=O)Nc1cccc(C)c1)C2 (centres undefined)
[1]
  IC50: 55.83 µg/mL (≈ 172 µM)
[2]
  inhibition: 19.1%
Acetylcholinesterase
  IC50: 770 nM
[3]
  Ratio IC50: 2.9
Cholinesterase
  IC50: 2240 nM
[4]
  logP: 2.69

## CCOc1ccccc1NC(=O)C1Cc2cc(OC)c(OC)cc2C1=O (centres undefined)
[1]
  IC50: 63.67 µg/mL (≈ 179 µM)
[2]
  inhibition: 38.1%
Acetylcholinesterase
  IC50: 770 nM
[3]
  Ratio IC50: 8.6
Cholinesterase
  IC50: 6620 nM
[4]
  logP: 2.42

## COc1cc2c(cc1OC)C(=O)C(C(=O)Nc1ccccc1)C2 (centres undefined)
[1]
  IC50: 61.28 µg/mL (≈ 197 µM)
[2]
  inhibition: 14.3%
Acetylcholinesterase
  IC50: 920 nM
[3]
  Ratio IC50: 3.4
Cholinesterase
  IC50: 3150 nM
[4]
  logP: 2.2

## COc1cc2c(cc1OC)C(=O)C(C(=O)Nc1ccccc1Br)C2 (centres undefined)
[1]
  IC50: 65.44 µg/mL (≈ 168 µM)
[2]
  inhibition: 52.8%
Acetylcholinesterase
  IC50: 120 nM
[3]
  Ratio IC50: 28.3
Cholinesterase
  IC50: 3400 nM
[4]
  logP: 3.03

## COc1cc2c(cc1OC)C(=O)C(C(=O)Nc1ccc(Br)cc1)C2 (centres undefined)
[1]
  IC50: 72.14 µg/mL (≈ 185 µM)
[2]
  inhibition: 47.6%
Acetylcholinesterase
  IC50: 140 nM
[3]
  Ratio IC50: 26.1
Cholinesterase
  IC50: 3660 nM
[4]
  logP: 3.03

## COc1cc2c(cc1OC)C(=O)C(C(=O)Nc1cccc(Cl)c1)C2 (centres undefined)
[1]
  IC50: 76.32 µg/mL (≈ 221 µM)
[2]
  inhibition: 37.4%
Acetylcholinesterase
  IC50: 470 nM
[3]
  Ratio IC50: 4.8
Cholinesterase
  IC50: 2240 nM
[4]
  logP: 2.76

## Cc1c(C)c2c(c(C)c1O)CCC(C)(C(=O)O)O2 (centres undefined) [TROLOX]
[1]
  IC50: 20.87 µg/mL (≈ 83.4 µM)

## CCOc1cccc(NC(=O)C2Cc3cc(OC)c(OC)cc3C2=O)c1 (centres undefined)
[1]
  IC50: 44.89 µg/mL (≈ 126 µM)
[2]
  inhibition: 28.3%
Acetylcholinesterase
  IC50: 780 nM
[3]
  Ratio IC50: 5
Cholinesterase
  IC50: 3870 nM
[4]
  logP: 2.42

## CCc1ccccc1NC(=O)C1Cc2cc(OC)c(OC)cc2C1=O (centres undefined)
[1]
  IC50: 55 µg/mL (≈ 162 µM)
[2]
  inhibition: 21.8%
Acetylcholinesterase
  IC50: 860 nM
[3]
  Ratio IC50: 7.3
Cholinesterase
  IC50: 6290 nM
[4]
  logP: 3.11

From ChEMBL document CHEMBL3632513, “Synthesis of donepezil-based multifunctional agents for the treatment of Alzheimer's disease” (Bioorg Med Chem Lett, 2015)
